In ChEMBL document CHEMBL1949533, “Novel molecular combination deriving from natural aminoacids and polyphenols: Design, synthesis and free-radical scavenging activities” (Eur J Med Chem, 2012):

How the values were obtained:
[1] = test system: Radical scavenging activity; assay: Antioxidant activity assessed as DPPH free radical scavenging activity by UV-Vis spectrophotometry; type: functional
Outline: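 DPPH methanolic solution (1.5 mL) mixed with 0.750 mL compound solution at 1, 0.5, 0.25, 0.125 and 0.0625 mg/mL; absorbance decrease read at 517 nm and % remaining DPPH radical calculated. IC50 (concentration halving initial DPPH) derived by regression across concentrations, expressed as nmol/mL.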

[2] = Antioxidant activity assessed as trolox equivalents ratio of AAPH radical scavenging activity after 30 mins by ORAC-fluorescein assay; type: functional
Outline: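 Compounds dissolved in PBS immediately before use, pH 7.4; fluorescein quenching initiated by AAPH, fluorescence (excitation 485 nm) read at 37 °C every 5 min up to 30 min. Net area under fluorescein decay curve (blank minus sample) converted to Trolox equivalents via 10–50 µM Trolox calibration; three replicates.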

Row | SMILES | IC50 [1] [nmol/mL] | Ratio [2]
1 | O=C(Cc1ccc(O)c(O)c1)N[C@@H](CS)C(=O)NCCc1ccc(O)c(O)c1 | 20 | 1.77
2 | COC(=O)[C@@H](N)CS.Cl | 123 | 0.3
3 | Cc1c(C)c2c(c(C)c1O)CCC(C)(C(=O)O)O2 (racemic) [TROLOX] | 55 | –
4 | O=C(Cc1ccc(O)c(O)c1)N[C@@H](Cc1ccc(O)cc1)C(=O)NCCc1ccc(O)c(O)c1 | 32 | 3.82
5 | O=C(O)Cc1ccc(O)c(O)c1 [3,4-DIHYDROXYPHENYLACETIC ACID] | 26 | 4.2
6 | COC(=O)[C@@H](N)Cc1ccc(O)cc1.Cl | > 1280 | 3.9
7 | O=C(O)/C=C/c1ccc(O)c(O)c1 [CAFFEIC ACID] | 41 | 2.7
8 | COC(=O)[C@@H](N)CCSC.Cl [METHIONINE METHYL ESTER HYDROCHLORIDE] | > 1250 | 0.8
9 | O=C(/C=C/c1ccc(O)c(O)c1)N[C@@H](Cc1ccc(O)cc1)C(=O)NCCc1ccc(O)c(O)c1 | 32 | 2.79
10 | COC(=O)[C@H](Cc1ccc(O)cc1)NC(=O)Cc1ccc(O)c(O)c1 | 44 | 4.8
11 | CSCC[C@H](NC(=O)Cc1ccc(O)c(O)c1)C(=O)NCCc1ccc(O)c(O)c1 | 68 | 1.24

Continued, in another order:

Row | IC50 [1] [nmol/mL] | SMILES | Ratio [2]
12 | 185 | COC(=O)[C@H](CS)NC(=O)/C=C/c1cccc(O)c1 | –
13 | 22 | COC(=O)[C@H](CS)NC(=O)/C=C/c1ccc(O)c(O)c1 | 1.4
14 | 143 | COC(=O)[C@H](CS)NC(=O)c1cc(OC)c(O)c(OC)c1 | –
15 | 76 | COC(=O)[C@H](CS)NC(=O)/C=C/c1cc(OC)c(O)c(OC)c1 | 1.3
16 | 30 | COC(=O)[C@H](Cc1ccc(O)cc1)NC(=O)/C=C/c1ccc(O)c(O)c1 | 3.4
17 | 82 | COC(=O)[C@H](CS)NC(=O)Cc1ccc(O)c(OC)c1 | 2.4
18 | 23 | CSCC[C@H](NC(=O)/C=C/c1ccc(O)c(O)c1)C(=O)NCCc1ccc(O)c(O)c1 | 3.38
19 | 84 | COC(=O)[C@H](CS)NC(=O)/C=C/c1ccc(O)c(OC)c1 | 1.4
20 | 48 | COC(=O)[C@H](CCSC)NC(=O)Cc1ccc(O)c(O)c1 | 3.6
21 | 148 | COC(=O)[C@H](CS)NC(=O)/C=C/c1ccc(O)cc1 | –
22 | 26 | O=C(/C=C/c1ccc(O)c(O)c1)N[C@@H](CS)C(=O)NCCc1ccc(O)c(O)c1 | 0.855
23 | 150 | COC(=O)[C@H](CS)NC(=O)/C=C/c1ccccc1O | –
24 | 25 | COC(=O)[C@H](CCSC)NC(=O)/C=C/c1ccc(O)c(O)c1 | 2.3
25 | 29 | COC(=O)[C@H](CS)NC(=O)Cc1ccc(O)c(O)c1 | 3
